Results taken from ChEMBL document CHEMBL3808280, “GroEL/ES inhibitors as potential antibiotics” (Bioorg Med Chem Lett, 2016).

Key:
[1] = tested on: Klebsiella pneumoniae subsp. pneumoniae; assay: Antibacterial activity against multidrug resistant Klebsiella pneumoniae subsp. pneumoniae NCTC 9633 (ATCC 13883) assessed as reduction in bacterial growth incubated for 6 to 8 hrs; format: functional, organism-based
Summary of the method: (§1)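 Broth proliferation assay. S. aureus and MRSA grown in ATCC Medium 18, other pathogens in Brain Heart Infusion. Stagnant incubation at 37°C under breathable seal. OD600 read at mid-log (6-8 h) and corrected with bacteria-free baseline plates. EC50 by variable-slope nonlinear fit, at least triplicate.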

[2] = tested on: Enterobacter cloacae; assay: Antibacterial activity against multidrug resistant Enterobacter cloacae subsp. cloacae CDC 442-68 (ATCC 13047) assessed as reduction in bacterial growth incubated for 6 to 8 hrs; format: functional, organism-based; summary of the method: as §1
[3] = tested on: Staphylococcus aureus; assay: Antibacterial activity against methicillin susceptible Staphylococcus aureus subsp. aureus Seattle 1945 (ATCC 25923) assessed as reduction in bacterial growth incubated for 6 to 8 hrs
[4] = tested on: Enterococcus faecium; assay: Antibacterial activity against multidrug resistant Enterococcus faecium NCTC 7171 (ATCC 19434) assessed as reduction in bacterial growth incubated for 6 to 8 hrs; format: functional, organism-based; summary of the method: as §1
[5] = tested on: Acinetobacter baumannii; assay: Antibacterial activity against multidrug resistant Acinetobacter baumannii 2208 (ATCC 19606) assessed as reduction in bacterial growth incubated for 6 to 8 hrs; format: functional; summary of the method: as §1
[6] = tested on: Staphylococcus aureus; assay: Antibacterial activity against methicillin resistant Staphylococcus aureus subsp. aureus HPV107 (ATCC BAA-44) assessed as reduction in bacterial growth incubated for 6 to 8 hrs; format: functional, organism-based; summary of the method: as §1
[7] = tested on: Pseudomonas aeruginosa; assay: Antibacterial activity against multidrug resistant Pseudomonas aeruginosa NCTC 10332 (ATCC 10145) assessed as reduction in bacterial growth incubated for 6 to 8 hrs; format: functional, organism-based; summary of the method: as §1
[8] = biological target: T1, HSP60/HSP10 (Homo sapiens, UniProt P10809); assay: Inhibition of human HSP60/HSP10 expressed in Escherichia coli Rosetta2(DE3) cells assessed as reduction in denatured pig heart MDH ATPase activity by malachite green dye based assay
[9] = biological target: T1, HSP60/HSP10; assay: Inhibition of human HSP60/HSP10 expressed in Escherichia coli Rosetta2(DE3) cells assessed as inhibition of denatured pig heart MDH refolding by measuring reduction in NADH production incubated for 60 mins by micro plate reader analysis
Summary of the method: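 Pig heart MDH was denatured in guanidine-HCl (dMDH) and complexed with HSP60, then HSP10, in Tris pH 7.4/KCl/MgCl2/DTT buffer. EDTA quench (100 mM final); refolded MDH activity was followed with mesoxalate/NADH at 340 nm.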

[10] = tested on: Bacillus subtilis; assay: Antibacterial activity against Bacillus subtilis 168 assessed as reduction in bacterial growth incubated for 6 to 8 hrs; format: functional, organism-based; details: subsp. subtilis str. 168
[11] = biological target: T2, E. coli GroEL/ES (Escherichia coli, UniProt P0A6F5); assay: (§2) Inhibition of Escherichia coli GroEL/GroES using Escherichia coli GroEL expressed in Escherichia coli DH5alpha cells and Escherichia coli GroES expressed in Escherichia coli BL21(DE3) cells assessed as reduction in pig heart native refolded MDH-mediated NADH production by micro plate reader analysis
Summary of the method: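 Native MDH counter-screen. GroEL/ES-dMDH refolding run 60 min at 37°C, then EDTA-quenched without compound. IC50 averaged from at least triplicate.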

[12] = tested on: HEK293; assay: Cytotoxicity against HEK293 cells assessed as reduction in cell viability after 48 hrs by alamar blue assay; format: cell-based; details: Homo sapiens, HEK293, 48 h
[13] = tested on: Escherichia coli; assay: Antibacterial activity against Escherichia coli DH5alpha assessed as reduction in bacterial growth incubated for 6 to 8 hrs; format: functional, organism-based; details: DH5[alpha]
[14] = tested on: Escherichia coli; assay: Antibacterial activity against acrB-deficient Escherichia coli MC4100 assessed as reduction in bacterial growth incubated for 6 to 8 hrs; format: functional, organism-based
[15] = tested on: Escherichia coli; assay: Antibacterial activity against Escherichia coli SM101 assessed as reduction in bacterial growth incubated for 12 hrs by UV-Vis spectrophotometric analysis; format: functional, organism-based; details: SM101, 12 h
[16] = Cytotoxicity against human THLE3 cells assessed as reduction in cell viability after 48 hrs by alamar blue assay; format: cell-based; details: THLE3, 48 h
[17] = biological target: T2, E. coli GroEL/ES; assay: (§3) Inhibition of Escherichia coli GroEL/GroES using Escherichia coli GroEL expressed in Escherichia coli DH5alpha cells and Escherichia coli GroES expressed in Escherichia coli BL21(DE3) cells assessed as inhibition of denatured rhodanese refolding by measuring reduction in thiocyanate production incubated for 60 mins by micro plate reader analysis
Summary of the method: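 Urea-denatured rhodanese bound to GroEL/GroES in folding buffer containing thiosulfate. After 60 min at 37°C, thiocyanate reaction (KCN, thiosulfate, phosphate) run, then formaldehyde quench and ferric nitrate added. Fe(SCN)3 read at 460 nm after 15 min RT, with protein-free baseline plates.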

[18] = biological target: T2, E. coli GroEL/ES; assay: as §3, with “pig heart MDH” for “rhodanese”, “NADH” for “thiocyanate”
Summary of the method: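 Denatured MDH (guanidine-HCl/DTT, 30 min RT) bound to GroEL with GroES in Tris pH 7.4, KCl, MgCl2, DTT buffer. 60 min at 37°C, EDTA quench to 100 mM. Refolded MDH activity read with mesoxalate/NADH at 340 nm. Log-averaged IC50 from replicates.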

[19] = biological target: T2, E. coli GroEL/ES; assay: as §2, with “in” for “in pig heart”, “rhodanese-mediated thiocyanate” for “MDH-mediated NADH”

T1 sequence (P10809 whole entry): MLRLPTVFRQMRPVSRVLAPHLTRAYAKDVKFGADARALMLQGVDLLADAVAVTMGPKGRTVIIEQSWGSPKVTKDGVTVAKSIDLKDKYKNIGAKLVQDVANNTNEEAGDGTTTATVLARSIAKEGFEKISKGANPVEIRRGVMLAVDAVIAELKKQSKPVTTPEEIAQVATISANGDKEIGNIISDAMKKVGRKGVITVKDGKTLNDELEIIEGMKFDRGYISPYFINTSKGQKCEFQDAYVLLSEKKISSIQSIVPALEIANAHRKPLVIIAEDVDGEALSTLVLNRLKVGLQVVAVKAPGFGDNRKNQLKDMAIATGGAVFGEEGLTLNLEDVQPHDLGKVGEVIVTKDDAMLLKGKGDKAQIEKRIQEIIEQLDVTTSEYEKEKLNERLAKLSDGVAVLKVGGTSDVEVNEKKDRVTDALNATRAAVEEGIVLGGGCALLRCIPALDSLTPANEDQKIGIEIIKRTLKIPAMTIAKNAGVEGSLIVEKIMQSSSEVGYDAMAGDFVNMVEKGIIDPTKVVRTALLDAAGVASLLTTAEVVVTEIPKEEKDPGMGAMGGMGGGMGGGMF
T1 sequence (P61604 whole entry, further chain): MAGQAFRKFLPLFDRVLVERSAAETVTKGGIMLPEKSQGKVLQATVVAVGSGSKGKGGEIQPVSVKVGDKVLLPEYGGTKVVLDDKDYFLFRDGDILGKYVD
T2 sequence (P0A6F5 whole entry, looked up): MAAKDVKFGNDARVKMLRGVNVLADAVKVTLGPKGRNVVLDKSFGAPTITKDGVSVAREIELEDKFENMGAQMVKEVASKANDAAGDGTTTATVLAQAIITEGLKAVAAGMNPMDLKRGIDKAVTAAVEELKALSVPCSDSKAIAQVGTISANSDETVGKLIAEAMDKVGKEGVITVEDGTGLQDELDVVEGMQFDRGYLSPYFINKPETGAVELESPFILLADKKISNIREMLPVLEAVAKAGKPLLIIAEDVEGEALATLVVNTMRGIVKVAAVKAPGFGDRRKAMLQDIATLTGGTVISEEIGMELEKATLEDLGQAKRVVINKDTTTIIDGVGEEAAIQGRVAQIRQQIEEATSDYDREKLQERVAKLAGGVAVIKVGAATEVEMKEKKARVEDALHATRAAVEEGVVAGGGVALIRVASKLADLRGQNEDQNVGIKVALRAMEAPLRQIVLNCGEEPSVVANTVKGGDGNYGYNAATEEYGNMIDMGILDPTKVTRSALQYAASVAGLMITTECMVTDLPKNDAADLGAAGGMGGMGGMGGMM

| Compound | EC50 [1] | EC50 [2] | EC50 [3] | EC50 [4] | EC50 [5] | EC50 [6] | EC50 [7] | IC50 [8] | IC50 [9] | EC50 [10] | IC50 [11] | EC50 [12] | EC50 [13] | EC50 [14] | EC50 [15] | EC50 [16] | IC50 [17] | IC50 [18] | IC50 [19] |
| --- | --- | --- | --- | --- | --- | --- | --- | --- | --- | --- | --- | --- | --- | --- | --- | --- | --- | --- | --- |
| CN[C@@H]1[C@H](O[C@H]2[C@H](O[C@H]3[C@H](O)[C@@H](O)[C@H](N=C(N)N)[C@@H](O)[C@@H]3N=C(N)N)O[C@@H](C)[C@]2(O)C=O)O[C@@H](CO)[C@H](O)[C@H]1O [STREPTOMYCIN] | 3.4 µM | > 100 µM | 3.6 µM | 50 µM | > 100 µM | > 100 µM | 2.9 µM | – | – | – | – | – | – | – | – | – | – | – | – |
| CC(=O)c1cc2c(cc1NC(=O)c1ccccc1Br)OCCO2 | > 100 µM | > 100 µM | > 100 µM | > 100 µM | > 100 µM | > 100 µM | > 100 µM | > 250 µM | > 100 µM | > 100 µM | > 62.5 µM | > 100 µM | > 100 µM | > 100 µM | > 100 µM | > 100 µM | – | – | – |
| NC[C@H]1O[C@H](O[C@H]2[C@H](O)[C@@H](O[C@H]3O[C@H](CO)[C@@H](O)[C@H](N)[C@H]3O)[C@H](N)C[C@@H]2N)[C@H](O)[C@@H](O)[C@@H]1O [KANAMYCIN] | 45 µM | 37 µM | 8.2 µM | > 100 µM | 16 µM | > 100 µM | 25 µM | – | – | – | – | – | – | – | – | – | – | – | – |
| COc1cccc(/C=C2/SC(=S)N(CCC(=O)Nc3ccc(O)cc3)C2=O)c1 | > 100 µM | > 100 µM | 80 µM | > 100 µM | > 100 µM | > 100 µM | > 100 µM | > 250 µM | 13 µM | > 100 µM | > 62.5 µM | > 100 µM | > 100 µM | > 100 µM | > 100 µM | > 100 µM | 9.6 µM | 4.7 µM | 12 µM |
| CNC(=O)Nc1ccc2nc(-c3ccco3)c(-c3ccco3)nc2c1 | > 100 µM | > 100 µM | > 100 µM | > 100 µM | > 100 µM | 94 µM | > 100 µM | > 250 µM | 7.4 µM | > 100 µM | > 62.5 µM | > 100 µM | > 100 µM | > 100 µM | > 100 µM | > 100 µM | 2.5 µM | 3 µM | 2.5 µM |
| CN(C)c1ccc(O)c2c1C[C@H]1C[C@H]3[C@H](N(C)C)C(O)=C(C(N)=O)C(=O)[C@@]3(O)C(O)=C1C2=O [MINOCYCLINE] | 0.7 µM | 1.5 µM | < 0.05 µM | < 0.05 µM | < 0.05 µM | 0.35 µM | 2.4 µM | – | – | – | – | – | – | – | – | – | – | – | – |
| CO[C@H]1/C=C/O[C@@]2(C)Oc3c(C)c(O)c4c(O)c(c(/C=N/N5CCN(C)CC5)c(O)c4c3C2=O)NC(=O)/C(C)=C\C=C\[C@H](C)[C@H](O)[C@@H](C)[C@@H](O)[C@@H](C)[C@H](OC(C)=O)[C@@H]1C [RIFAMPIN] | 5.4 µM | 6.2 µM | < 0.05 µM | 1.2 µM | 0.47 µM | 0.15 µM | 5.2 µM | – | – | – | – | – | – | – | – | – | – | – | – |
| COc1ccc(C(=O)N/N=C/c2ccc(O)c3ncccc23)cc1 | 95 µM | > 100 µM | > 100 µM | > 100 µM | 32 µM | 56 µM | > 100 µM | > 250 µM | > 100 µM | 83 µM | > 62.5 µM | 7.7 µM | > 100 µM | > 100 µM | 19 µM | 15 µM | 18 µM | 31 µM | 52 µM |
